# In article PMC3267898 (The Journal of antibiotics, 2011):
# Target: 20S proteasome (Homo sapiens, UniProt P28072+P28074+Q99436)
# Assay: Proteasome-Glo luminescent assay in MCF-7 cells
# Assay type: cell-based
# Details: MCF7, read-out: % Inhibition of 20S Proteasome / 20 μg/mL
# Method in brief: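 MCF-7 cells grown at 37°C, 5% CO2 in RPMI 1640 with 10% FBS, penicillin and streptomycin. Log-phase cells trypsinized, washed extensively, seeded at 7,500/well, incubated overnight. Test compound added in DMSO (final 0.2%), 2 h at 37°C. Luminescent read-out of proteasome chymotrypsin-like, trypsin-like or caspase-like activity. % inhibition versus solvent control. Bortezomib (5, 25 nM) was the positive control.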
row,Structure (SMILES),inhibition at 20 µg/mL
1,"COC(=O)c1cccc(O)c1C(=O)c1c(O)cc(C)cc1O [compound 1, moniliphenone]",1%
2,"COC(=O)[C@]12Oc3c(c(O)cc4c3[C@@H]3C=C[C@]5(C4)C(=C(O)c4c(O)cc(C)cc4[C@@H]5OC(C)=O)C3=O)C(=O)[C@]1(O)C(=O)C=C[C@@H]2O [compound 2, acremoxanthone D]",58%
